What was measured:
Glucocorticoid receptor = target: T1, Glucocorticoid receptor (Homo sapiens, UniProt P04150); assay: Antagonist activity at glucocorticoid receptor in human A549 cells assessed as inhibition of dexamethasone-induced transcription at GRE after 24 hrs by luciferase reporter gene assay; type: functional, cell-based
T1 sequence (P04150 whole entry): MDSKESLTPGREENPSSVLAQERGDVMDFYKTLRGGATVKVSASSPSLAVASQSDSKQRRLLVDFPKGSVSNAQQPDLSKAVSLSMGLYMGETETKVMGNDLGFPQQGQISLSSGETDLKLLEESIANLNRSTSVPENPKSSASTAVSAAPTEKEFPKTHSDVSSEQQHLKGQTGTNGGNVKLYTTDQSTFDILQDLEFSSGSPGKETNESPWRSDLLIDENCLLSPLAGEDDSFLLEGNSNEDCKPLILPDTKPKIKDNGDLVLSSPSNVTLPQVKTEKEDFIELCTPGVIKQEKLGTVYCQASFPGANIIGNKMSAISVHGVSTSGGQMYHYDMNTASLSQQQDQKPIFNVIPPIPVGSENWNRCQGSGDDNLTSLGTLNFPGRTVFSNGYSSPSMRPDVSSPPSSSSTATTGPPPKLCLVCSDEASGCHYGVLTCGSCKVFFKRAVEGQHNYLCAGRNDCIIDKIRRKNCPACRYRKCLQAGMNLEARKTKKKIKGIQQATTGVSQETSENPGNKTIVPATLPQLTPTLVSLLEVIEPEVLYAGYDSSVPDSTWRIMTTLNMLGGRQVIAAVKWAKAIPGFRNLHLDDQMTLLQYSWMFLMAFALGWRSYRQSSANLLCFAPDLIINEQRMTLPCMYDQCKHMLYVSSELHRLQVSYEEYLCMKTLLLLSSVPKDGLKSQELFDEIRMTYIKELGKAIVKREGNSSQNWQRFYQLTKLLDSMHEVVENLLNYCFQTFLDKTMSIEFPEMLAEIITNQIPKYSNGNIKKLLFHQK

Progesterone receptor = target: T2, Progesterone receptor (Homo sapiens, UniProt P06401); assay: Antagonist activity at progesterone receptor in human T47D cells assessed as inhibition of progesterone-induced alkaline phosphatase activity after 24 hrs by luminescence based assay; type: functional, cell-based
T2 sequence (P06401 whole entry): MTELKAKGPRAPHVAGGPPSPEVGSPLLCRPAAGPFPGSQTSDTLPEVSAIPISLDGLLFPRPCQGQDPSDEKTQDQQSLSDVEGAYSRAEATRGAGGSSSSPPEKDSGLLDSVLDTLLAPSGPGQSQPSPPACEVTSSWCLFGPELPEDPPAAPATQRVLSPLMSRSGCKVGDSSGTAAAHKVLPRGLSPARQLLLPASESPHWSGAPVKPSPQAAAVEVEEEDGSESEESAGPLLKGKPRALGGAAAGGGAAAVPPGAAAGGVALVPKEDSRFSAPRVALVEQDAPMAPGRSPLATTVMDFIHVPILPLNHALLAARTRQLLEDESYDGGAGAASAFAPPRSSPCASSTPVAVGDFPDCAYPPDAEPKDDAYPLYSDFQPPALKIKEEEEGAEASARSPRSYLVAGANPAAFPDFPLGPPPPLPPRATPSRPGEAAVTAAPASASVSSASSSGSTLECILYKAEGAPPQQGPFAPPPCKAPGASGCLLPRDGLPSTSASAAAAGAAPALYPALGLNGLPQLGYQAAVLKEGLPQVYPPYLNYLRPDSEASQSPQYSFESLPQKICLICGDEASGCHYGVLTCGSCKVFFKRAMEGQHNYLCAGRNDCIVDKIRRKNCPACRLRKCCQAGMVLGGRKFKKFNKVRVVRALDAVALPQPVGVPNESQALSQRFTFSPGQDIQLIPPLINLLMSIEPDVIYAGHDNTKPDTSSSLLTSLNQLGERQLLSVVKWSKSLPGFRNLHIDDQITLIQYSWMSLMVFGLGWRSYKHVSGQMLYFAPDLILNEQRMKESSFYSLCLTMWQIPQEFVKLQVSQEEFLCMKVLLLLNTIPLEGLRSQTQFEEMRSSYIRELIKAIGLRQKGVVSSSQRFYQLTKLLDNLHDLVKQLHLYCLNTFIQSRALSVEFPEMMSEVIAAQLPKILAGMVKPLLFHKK

T47D = assay: Selectivity ratio of IC50 for progesterone receptor in human T47D cells to IC50 for glucocorticoid receptor in human A549 cells; type: cell-based
Outline: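 Ratio calculated by dividing the IC50 from the T47D alkaline phosphatase assay by the IC50 from the A549 cell-based functional assay, with both measured in this work. It serves as an index of how well PR and GR antagonism are separated. Mifepristone was run alongside as the reference compound.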

SMILES	IC50 (Glucocorticoid receptor) [nM]	IC50 (Progesterone receptor) [nM]	Ratio IC50 (T47D)
CC#C[C@]1(NC=O)CC[C@H]2[C@@H]3CCC4=CC(=O)CCC4=C3[C@@H](c3ccc4oc(C(F)(F)F)nc4c3)C[C@@]21C	142	46	0.3
CC#C[C@]1(O)CC[C@H]2[C@@H]3CCC4=CC(=O)CCC4=C3[C@@H](c3ccc4oc(C(F)(F)F)nc4c3)C[C@@]21C	61	85	1.4
CC#C[C@]1(NC=O)CC[C@H]2[C@@H]3CCC4=CC(=O)CCC4=C3[C@@H](c3ccc4ocnc4c3)C[C@@]21C	60	41	0.7
CC#C[C@]1(O)CC[C@H]2[C@@H]3CCC4=CC(=O)CCC4=C3[C@@H](c3ccc(N(C)C)cc3)C[C@@]21C			0.9

Continued by falling IC50 (Glucocorticoid receptor), values first:

IC50 (Glucocorticoid receptor) [nM]	IC50 (Progesterone receptor) [nM]	SMILES	Ratio IC50 (T47D)
45	101	CC#C[C@]1(O)CC[C@H]2[C@@H]3CCC4=CC(=O)CCC4=C3[C@@H](c3ccc4ocnc4c3)C[C@@]21C	2.2
23	35	CC#C[C@]1(O)CC[C@H]2[C@@H]3CCC4=CC(=O)CCC4=C3[C@@H](c3ccc4oc(C)nc4c3)C[C@@]21C	1.5
13	65	CC#C[C@]1(O)CC[C@H]2[C@@H]3CCC4=CC(=O)CCC4=C3[C@@H](c3ccc4oc(CC)nc4c3)C[C@@]21C	5
